# UPR XBP1 act = activators of adaptive arm of unfolded protein response (XBP1) | CHO-XBP1 luciferase reporter, IRE1-XBP1 UPR activation, luminescence; percent of tunicamycin response, DMSO as zero | activation, % at 20 µM | 0.33% of 330,000 active | AID 463104;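 active = versus positive control, 20 µM dose yields 30% or more activation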;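 note: 100% = tunicamycin at 10 µg/mL and 0% = DMSO only wells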
#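 Material: CHO cell line with stable XBP1 luciferase reporter; buffer or medium: F12 medium containing 10% fetal bovine serum; compound: single point, 20 µM final compound, 1% DMSO; incubation: 6 h treatment, 37 °C; measured by: glow luminescence from Steady-Glo reagent; evaluation: activation, % of tunicamycin; control set: tunicamycin high, DMSO low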
# UPR CHOP act = activators of apoptotic arm of unfolded protein response (CHOP); CHO-CHOP luciferase reporter, UPR activation, luminescence; percent of tunicamycin response over DMSO baseline; 0.34% of 330,000 active; activation, % at 10 µM;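 active = at 10 µM dose, activation of 40% or more, normalized to positive control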;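 note: 100% = tunicamycin at 10 µg/mL and 0% = DMSO alone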
#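 Dosing – one dose, 10 µM in 0.5% DMSO · System – CHO-CHOP cells, stable luciferase reporter of PERK-eIF2a-CHOP signalling · Input – 500 cells/well · Control set – tunicamycin 10 µg/mL final as positive, DMSO-only wells as negative · Timing – 6 h compound treatment, 37 °C · Measure – % activation vs tunicamycin · Technique – luminescence read with Steady-Glo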
# Lmaj promast = Leishmania major promastigote growth inhibition. inhibition, % at 10 µM. AID 1063. 9% of 200,000 active. Leishmania major promastigotes, resazurin fluorescence viability; in the data active = inhibition above about 50%;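 note: promastigotes grown with compound for 44 hours at 28 °C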
# T cruzi inh = blocks replication of Trypanosoma cruzi. T. cruzi beta-gal in NIH3T3, luminescence, 90 h. inhibition, % (concentration not given with the values). 1.4% of 300,000 active;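 active = mean inhibition across valid replicates above about 55%, limit read from the data; inconclusive = mean below that limit but half or more replicates reach it; inactive = mean below it, under half of replicates reach it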;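 note: signal also drops with host cell toxicity which is not excluded here; 0% = plate median of DMSO wells and 100% = zero luminescence signal; higher percent means less beta-gal luminescence so fewer parasites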
#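 System: mouse NIH/3T3 fibroblasts infected with β-gal-expressing T. cruzi Tulahuen C4 / Input: NIH/3T3 cells, 5,000 per well / Buffer or medium: Low-serum DMEM with 2% FBS / Probe or stimulus: 5000 reporter trypomastigotes per well / Schedule: ≥90 h infection period, 3 h prior cell attachment / Measured by: GalScreen luminescence, 60 min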
# CHOP inhibitor = blocks CHOP induction under ER stress. CHO-K1 CHOP-promoter luciferase, tunicamycin-induced, 15-18 h. inhibition, % at 10 µM. 3.8% of 220,000 active. AID 2732;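 active = compounds that reduced the stress-induced luciferase reporter signal by more than about 70% of percent inhibition, limit read from the data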;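 note: 0% = tunicamycin plus vehicle and 100% = wells without tunicamycin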
# Dynein transport = blocks dynein driven cargo transport along microtubules | AID 1381 | 0.47% of 220,000 active | 3617.4 mouse cells, GR-EGFP nuclear translocation imaging; test concentration mostly 20 µM; stimulated with dexamethasone, 1 µM; stronger effect = lower value | z-score, hits read low;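 active = plate z-score of nuclear minus cytoplasmic receptor signal below a set negative limit, without overly bright fluorescence or cell loss, cut at about -3.5 in these data, passing the limit was not always enough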;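 note: z-score of nuclear minus cytoplasmic ring GR-EGFP intensity difference per well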
#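 Buffer or medium: tet-free medium with charcoal-stripped serum / Also added: dexamethasone agonist, 1.0 µM final, for 30 min / Timing: induction 48 h, compound 1 h, agonist 30 min / Measured by: high-content fluorescence imaging after fixation / Read-out: nuclear-to-cytoplasmic GR-EGFP distribution per well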
# An asterisk follows results filed as active; ? = inconclusive; · = no result shown. The full list was thinned out, with hits kept by preference.
SMILES,UPR XBP1 act,UPR CHOP act,Lmaj promast,T cruzi inh,CHOP inhibitor,Dynein transport
S=C(Nc1ccccc1Oc1ccccc1)Nc1cccc(Cl)c1Cl,·,·,13.8,-18.8,34.8,-0.979
CCOC(=O)N1CCC(NC(=O)C2CCCN(Cc3nc(-c4cccc(Cl)c4)oc3C)C2)CC1 (configuration not stated),-4.1,8.4,10.3,52.0,84.7*,-0.559
Cc1ccc(-c2nc(C(=O)NCCCN3CCOCC3)cc3c2[nH]c2ccccc23)cc1,-0.8,3.0,·,56.6*,·,·
COc1ccc(-c2c(C#N)c(SCC(=O)Nc3ccccc3)nc3c2CCCC3)cc1,1.0,0.9,92.0*,41.3,·,0.595
O=C(c1cn(-c2ccccc2)nc1-c1ccc(F)cc1)N1CCCCC1,0.2,-1.7,81.3*,18.9,22.7,-0.765
CCCCNC(=O)CSc1nc2cc3c(cc2c(=O)n1CCCC(=O)NCCc1ccc(OC)c(OC)c1)OCO3,-2.1,0.6,11.6,22.8,32.1,-0.524
N#CC1=C(SCc2ccccc2)NC(=O)CC1c1cccc(O)c1 (configuration not stated),1.6,-1.7,61.8*,23.0,3.0,-0.726
CCCCn1c(N)c(N(C(=O)CSc2nnnn2-c2ccccc2C)C2CCCC2)c(=O)[nH]c1=O,-2.6,0.5,·,·,·,·
Cc1cc(C(=O)O)ccc1-c1ccc(/C=C2\NC(=O)N(Cc3ccccc3Cl)C2=O)o1,0.0,0.1,-2.2,-5.3,73.2*,0.366
Cc1ccc(/C(O)=C2\C(=O)C(=O)N(C)C2c2ccc(F)cc2)cc1 (configuration not stated),-1.8,1.6,·,-21.0,·,·
Cn1c(CS(=O)Cc2c(Cl)cccc2Cl)nnc1SCc1c(Cl)cccc1Cl (configuration not stated),-1.7,-0.3,-5.4,11.5,1.0,-0.259
Oc1ccccc1-c1nnc(COc2ccccc2)o1,2.7,5.0,-11.8,-7.1,16.6,-0.488
O=C(Nc1cccc(NC(=O)c2ncn[nH]2)c1)c1cccc(Cl)c1,0.4,-0.7,100.0*,42.5,17.9,-0.0313
O=C(Nc1ccc(NC(=O)C2CCCCC2)nc1)c1cccc(F)c1,-1.0,5.1,·,16.3,·,·
Cc1ccc(C(C(=O)NC2CCCC2)N(Cc2ccc(F)cc2)C(=O)c2csnn2)o1 (configuration not stated),1.9,-0.5,1.1,3.3,70.8*,-1.28
Clc1ccc(Cn2c(-c3cccnc3Cl)nc3ccccc32)c(Cl)c1,-2.5,1.7,98.6*,31.2,21.8,0.642
Fc1ccc(NC(=S)N/N=C/c2cccc(Br)c2)c(F)c1,0.0,0.7,-11.7,20.5,95.2*,-0.33
O=C(COC(=O)c1ccc2c(c1)C(=O)N(c1cccc3ncccc13)C2=O)c1ccc(Cl)cc1,-3.2,-1.7,-9.3,-3.4,87.5*,-0.112
CC1(c2nnc(-c3cccc(Cl)c3)o2)CC(c2ccccc2F)=NO1 (configuration not stated),1.0,3.0,·,-11.7,·,·
CCn1ccnc1CN(C)Cc1c(C(=O)N2C[C@@H](C)O[C@@H](C)C2)nc2ccc(Cl)cn12,-5.8,-2.2,·,-3.0,·,·
Cc1ccc(CNC(=O)CN2C(=O)CSc3ccc(S(=O)(=O)N4CCC(C)CC4)cc32)cc1,-3.5,0.3,·,12.1,·,·
CCN1C(=O)/C(=C/C=C2/SCCN2C)SC1=S,-4.9,2.8,-5.2,25.0,-31.8,-0.328
CC(NC(=O)c1ccc(N)cc1)c1ccccc1 (configuration not stated),3.8,-0.5,-0.6,-21.0,13.2,-1.1
CC(C)Oc1ccc(OCCNC2CCCC2)cc1,0.8,-3.1,78.8*,8.2,8.7,-1.08
CCCc1cc(=O)[nH]c(SCC(=O)Nc2sc3c(c2C(N)=O)CCCC3)n1,-3.7,-0.7,·,·,·,·
SMILES,UPR XBP1 act,UPR CHOP act,Lmaj promast,T cruzi inh,CHOP inhibitor,Dynein transport
CC1Cc2ccccc2N1C(=O)CN1CCC(n2nnc3cc(C(F)(F)F)ccc32)CC1 (configuration not stated),-9.1,1.6,95.2*,44.2,40.6,0.114
O=C(C1CCCN(S(=O)(=O)Cc2ccccc2)C1)N1CCc2ccccc21 (configuration not stated),-3.3,-0.7,72.8*,0.7,3.5,-0.501
COc1ccc(CN2CC(C(=O)N3CC(C)CC(C)C3)CC2=O)cc1 (configuration not stated),0.1,-2.3,·,1.7,·,·
CN(C)c1ccnc(N(Cc2ccccc2)Cc2ccccc2)c1C#N,4.6,1.3,97.6*,14.1,47.8,-0.201
O=C(c1ccc(CSc2nc3ccncc3[nH]2)cc1)N1CCCCC1,-3.0,2.3,-6.5,-10.2,12.0,0.31
O=S(=O)(NCC(c1cccnc1)N1CCN(c2ccccc2F)CC1)c1cccs1 (configuration not stated),-1.7,4.0,78.5*,45.4,-11.9,0.258
CCn1c(=O)c(=O)[nH]c2cc(C(=O)NC(C)c3ccc(S(N)(=O)=O)cc3)ccc21 (configuration not stated),-0.2,0.1,·,-0.7,·,·
COc1ccc(-c2nc(NC(=O)C3CCN(c4nc5ccccc5o4)CC3)sc2C)cc1,-1.4,0.0,78.9*,45.8,78.1*,0.259
Cc1cc(C(=O)NNS(=O)(=O)c2ccc(C(C)(C)C)cc2)nn1C(C)(C)C,-0.5,-0.2,·,3.3,21.9,-0.00149
Nc1c(C(=O)NCc2ccco2)c2nc3ccccc3nc2n1CCc1ccc(F)cc1,-1.0,11.2,99.1*,-1.9,58.9,-1.27
CSC(=Nc1ccccc1)C(C#N)c1nc2ccccc2[nH]1 (configuration not stated),8.5,2.8,·,-1.9,82.0*,-0.0334
c1ccc(Oc2cnc3ccccc3n2)cc1,-2.0,-0.3,-6.5,-11.1,24.3,-0.0271
CC(OC(=O)c1ccccc1Nc1ccc(SC(F)F)cc1)C(N)=O (configuration not stated),0.0,1.7,55.1*,-37.1,59.0,0.466
O=C(NCCO)c1ccc(CSc2nc3ccccc3[nH]2)cc1,1.2,3.8,-3.5,-12.2,2.3,-0.604
Cc1ccc(OCC(=O)N(Cc2ccccc2)C2CCS(=O)(=O)C2)c([N+](=O)[O-])n1 (configuration not stated),-2.5,1.8,-3.9,-1.0,-5.5,-0.473
Cc1cccc(NC(=O)Nc2ccc(C#N)cc2)n1,-2.0,6.7,35.0,19.7,77.2*,-0.375
CCOc1ccc2nc(N3C(=O)/C(=C/c4ccc(Cl)cc4)NC3=S)sc2c1,·,·,-4.4,-7.3,104.6*,1.39
COc1ccc(NC(=O)c2cc3ccccc3o/c2=N\NS(=O)(=O)c2ccc(C)cc2)cc1,-0.7,6.9,·,-9.6,·,·
Cc1cccc(C(=O)NCC(=O)OCC(=O)c2cc(C)n(CC3CCCO3)c2C)c1 (configuration not stated),-5.4,-2.4,-4.8,-5.1,12.2,-0.44
CCCC(=O)OCCNc1cc(Sc2nccn2C)c2nonc2c1[N+](=O)[O-],·,·,99.9*,60.8*,108.4*,-3.49
COc1ccc(/C=C/C(=O)c2ccc(NC(=O)c3cccs3)cc2)cc1OC,2.0,3.1,98.2*,-4.0,-234.2,0.217
CC1(C)CC(=O)C2=C(C1)Nc1ccccc1NC2c1ccc(F)cc1 (configuration not stated),-2.6,2.3,·,4.3,·,·

# Screens deposited in PubChem by several laboratories.
